Experimental data taken from ChEMBL document CHEMBL5252539, “In vitro biological evaluation of new antimycobacterial salicylanilide-tuftsin conjugates” (Eur J Med Chem, 2017).
Activity calls are given as the source filed them. The calls are words filed in the database; no cut-off is given here. *1 amine or outer side, *2 acyl side, *3 side chain or, on linkers, in order; H or OH if unused. Where a SMILES comes first, the peptide text is derived from it. [ ]: non-standard residue; d: D form. The star is where a group is joined. X4 = O=C(Nc1ccc(C(F)(F)F)cc1)c1cc(/C=N\OCC(=O)*)ccc1O; X2 = C/C(=N\OCC(=O)*)c1ccc(NC(=O)c2cc(Br)ccc2O)cc1; X1 = C/C(=N\OCC(=O)[*:2])c1ccc(N[*:1])cc1; Benzoyl(5-Br-2-OH) = O=C(c1cc(Br)ccc1O)*; Palmitoyl = CCCCCCCCCCCCCCCC(=O)*; Decanoyl = CCCCCCCCCC(=O)*; X3 = O=C(c1cc(Cl)ccc1O)*; Butyryl = CCCC(=O)*

System: Mycobacterium tuberculosis
Test: Antimycobacterial activity against isoniazid and rifampicin resistant Mycobacterium tuberculosis A8 ATCC 35822 assessed as reduction in colony forming unit after 28 days by serial dilution method
Type: functional, organism-based
Settings: time 28.0 day
How it was run: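 After the 4-week MIC incubation in Sula semisynthetic medium (pH 6.5), growth inhibition confirmed by plating on Löwenstein-Jensen solid medium and counting colony forming units.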

| SMILES | Activity |
| --- | --- |
| C/C(=N\OCC(=O)N[C@H](C(=O)O)[C@@H](C)O)c1ccc(NC(=O)c2cc(Br)ccc2O)cc1 | Active |
| C/C(=N\OCC(=O)NCC(=O)O)c1ccc(NC(=O)c2cc(Br)ccc2O)cc1 | Active |
| C/C(=N\OCC(=O)NCC(=O)N[C@@H](Cc1ccccc1)C(=O)N[C@@H](CC(C)C)C(=O)NCC(=O)N[C@H](C(=O)N[C@@H](CCCCN)C(=O)N1CCC[C@@H]1C(=O)N1CCC[C@H]1C(=O)N[C@H](CCCNC(=N)N)C(=O)O)[C@@H](C)O)c1ccc(NC(=O)c2cc(Br)ccc2O)cc1 | Active |
| C/C(=N\OCC(=O)NCC(=O)N[C@@H](Cc1ccccc1)C(=O)N[C@@H](CC(C)C)C(=O)NCC(=O)N[C@H](C(=O)N[C@@H](CCCCN)C(=O)N1CCC[C@@H]1C(=O)N[C@H](CCCCN)C(=O)NCC(=O)N[C@@H](C(=O)N[C@H](CCCCN)C(=O)N1CCC[C@H]1C(=O)N[C@H](CCCCN)C(=O)NCC(=O)N[C@@H](C(=O)N[C@@H](CCCCN)C(=O)N1CCC[C@@H]1C(=O)N[C@H](CCCCN)C(=O)NCC(=O)N[C@@H](C(=O)N[C@H](CCCCN)C(=O)N1CCC[C@H]1C(=O)N[C@H](CCCCN)C(=O)NCC(N)=O)[C@H](C)O)[C@H](C)O)[C@H](C)O)[C@@H](C)O)c1ccc(NC(=O)c2cc(Br)ccc2O)cc1 | Active |
| C/C(=N\OCC(=O)NCC(=O)N[C@@H](Cc1ccccc1)C(=O)N[C@@H](CC(C)C)C(=O)NCC(=O)N[C@H](C(=O)N[C@@H](CCCCN)C(=O)N1CCC[C@@H]1C(=O)N[C@H](CCCNC(=N)N)C(=O)O)[C@@H](C)O)c1ccc(NC(=O)c2cc(Br)ccc2O)cc1 | Active |
| C/C(=N\OCC(=O)N[C@H](C(=O)N[C@@H](CCCCN)C(=O)N1CCC[C@H]1C(=O)N1CCC[C@@H]1C(=O)N[C@H](CCCNC(=N)N)C(=O)O)[C@@H](C)O)c1ccc(NC(=O)c2cc(Br)ccc2O)cc1 | Active |
| C/C(=N\OCC(=O)NCCCC[C@H](NC(=O)[C@@H]1CCCN1C(=O)[C@H](CCCCN)NC(=O)[C@@H](NC(=O)CNC(=O)[C@H](CCCCNC(=O)CO/N=C(\C)c1ccc(NC(=O)c2cc(Br)ccc2O)cc1)NC(=O)[C@@H]1CCCN1C(=O)[C@H](CCCCN)NC(=O)[C@@H](NC(=O)[C@H](CCCNC(=N)N)NC(=O)[C@@H]1CCCN1C(=O)[C@H](CCCCN)NC(=O)[C@@H](N)[C@@H](C)O)[C@@H](C)O)[C@@H](C)O)C(=O)NCC(=O)O)c1ccc(NC(=O)c2cc(Br)ccc2O)cc1 (H-TKPRTKPK(X2)GTKPK(X2)G-OH) | Active |
| CCCCCCCCCCCCCCCC(=O)NCCCC[C@H](NC(=O)[C@@H]1CCCN1C(=O)[C@H](CCCCN)NC(=O)[C@@H](NC(=O)CO/N=C(\C)c1ccc(NC(=O)c2cc(Cl)ccc2O)cc1)[C@@H](C)O)C(=O)NCC(=O)N[C@H](C(=O)N[C@@H](CCCCN)C(=O)N1CCC[C@H]1C(=O)N[C@@H](CCCCN)C(=O)NCC(=O)N[C@H](C(=O)N[C@@H](CCCCN)C(=O)N1CCC[C@H]1C(=O)N[C@@H](CCCCN)C(=O)NCC(=O)N[C@H](C(=O)N[C@@H](CCCCN)C(=O)N1CCC[C@H]1C(=O)N[C@@H](CCCCN)C(=O)NCC(N)=O)[C@@H](C)O)[C@@H](C)O)[C@@H](C)O (X3-[X1]TKPK(Palmitoyl)GTKPKGTKPKGTKPKG-NH2) | Active |
| C/C(=N\OCC(=O)N[C@H](C(=O)N[C@@H](CCCCN)C(=O)N1CCC[C@H]1C(=O)N[C@@H](CCCCN)C(=O)NCC(=O)N[C@H](C(=O)N[C@@H](CCCCN)C(=O)N1CCC[C@H]1C(=O)N[C@@H](CCCCN)C(=O)NCC(=O)N[C@H](C(=O)N[C@@H](CCCCN)C(=O)N1CCC[C@H]1C(=O)N[C@@H](CCCCN)C(=O)NCC(=O)N[C@H](C(=O)N[C@@H](CCCCN)C(=O)N1CCC[C@H]1C(=O)N[C@@H](CCCCN)C(=O)NCC(N)=O)[C@@H](C)O)[C@@H](C)O)[C@@H](C)O)[C@@H](C)O)c1ccc(NC(=O)c2cc(Cl)ccc2O)cc1 (X3-[X1]TKPKGTKPKGTKPKGTKPKG-NH2) | Active |
| C[C@@H](O)[C@H](NC(=O)CNC(=O)[C@H](CCCCN)NC(=O)[C@@H]1CCCN1C(=O)[C@H](CCCCN)NC(=O)[C@@H](NC(=O)CNC(=O)[C@H](CCCCN)NC(=O)[C@@H]1CCCN1C(=O)[C@H](CCCCN)NC(=O)[C@@H](NC(=O)CNC(=O)[C@H](CCCCN)NC(=O)[C@@H]1CCCN1C(=O)[C@H](CCCCN)NC(=O)[C@@H](NC(=O)CO/N=C\c1ccc(O)c(C(=O)Nc2ccc(C(F)(F)F)cc2)c1)[C@@H](C)O)[C@@H](C)O)[C@@H](C)O)C(=O)N[C@@H](CCCCN)C(=O)N1CCC[C@H]1C(=O)N[C@@H](CCCCN)C(=O)NCC(N)=O (X4-TKPKGTKPKGTKPKGTKPKG-NH2) | Active |
| CCCC(=O)NCCCC[C@H](NC(=O)[C@@H]1CCCN1C(=O)[C@H](CCCCN)NC(=O)[C@@H](NC(=O)CO/N=C(\C)c1ccc(NC(=O)c2cc(Br)ccc2O)cc1)[C@@H](C)O)C(=O)NCC(=O)N[C@H](C(=O)N[C@@H](CCCCN)C(=O)N1CCC[C@H]1C(=O)N[C@@H](CCCCN)C(=O)NCC(=O)N[C@H](C(=O)N[C@@H](CCCCN)C(=O)N1CCC[C@H]1C(=O)N[C@@H](CCCCN)C(=O)NCC(=O)N[C@H](C(=O)N[C@@H](CCCCN)C(=O)N1CCC[C@H]1C(=O)N[C@@H](CCCCN)C(=O)NCC(N)=O)[C@@H](C)O)[C@@H](C)O)[C@@H](C)O ({Benzoyl(5-Br-2-OH)}-[X1]TKPK(Butyryl)GTKPKGTKPKGTKPKG-NH2) | Active |
| CCCCCCCCCC(=O)NCCCC[C@H](NC(=O)[C@@H]1CCCN1C(=O)[C@H](CCCCN)NC(=O)[C@@H](NC(=O)CO/N=C(\C)c1ccc(NC(=O)c2cc(Br)ccc2O)cc1)[C@@H](C)O)C(=O)NCC(N)=O ({Benzoyl(5-Br-2-OH)}-[X1]TKPK(Decanoyl)G-NH2) | Active |
| CCCCCCCCCC(=O)NCCCC[C@H](NC(=O)[C@@H]1CCCN1C(=O)[C@H](CCCCN)NC(=O)[C@@H](NC(=O)CO/N=C(\C)c1ccc(NC(=O)c2cc(Br)ccc2O)cc1)[C@@H](C)O)C(=O)NCC(=O)N[C@H](C(=O)N[C@@H](CCCCN)C(=O)N1CCC[C@H]1C(=O)N[C@@H](CCCCN)C(=O)NCC(=O)N[C@H](C(=O)N[C@@H](CCCCN)C(=O)N1CCC[C@H]1C(=O)N[C@@H](CCCCN)C(=O)NCC(=O)N[C@H](C(=O)N[C@@H](CCCCN)C(=O)N1CCC[C@H]1C(=O)N[C@@H](CCCCN)C(=O)NCC(N)=O)[C@@H](C)O)[C@@H](C)O)[C@@H](C)O ({Benzoyl(5-Br-2-OH)}-[X1]TKPK(Decanoyl)GTKPKGTKPKGTKPKG-NH2) | Active |
| CCCCCCCCCCCCCCCC(=O)NCCCC[C@H](NC(=O)[C@@H]1CCCN1C(=O)[C@H](CCCCN)NC(=O)[C@@H](NC(=O)CO/N=C(\C)c1ccc(NC(=O)c2cc(Br)ccc2O)cc1)[C@@H](C)O)C(=O)NCC(N)=O ({Benzoyl(5-Br-2-OH)}-[X1]TKPK(Palmitoyl)G-NH2) | Active |
| CCCCCCCCCCCCCCCC(=O)NCCCC[C@H](NC(=O)[C@@H]1CCCN1C(=O)[C@H](CCCCN)NC(=O)[C@@H](NC(=O)CO/N=C(\C)c1ccc(NC(=O)c2cc(Br)ccc2O)cc1)[C@@H](C)O)C(=O)NCC(=O)N[C@H](C(=O)N[C@@H](CCCCN)C(=O)N1CCC[C@H]1C(=O)N[C@@H](CCCCN)C(=O)NCC(=O)N[C@H](C(=O)N[C@@H](CCCCN)C(=O)N1CCC[C@H]1C(=O)N[C@@H](CCCCN)C(=O)NCC(=O)N[C@H](C(=O)N[C@@H](CCCCN)C(=O)N1CCC[C@H]1C(=O)N[C@@H](CCCCN)C(=O)NCC(N)=O)[C@@H](C)O)[C@@H](C)O)[C@@H](C)O ({Benzoyl(5-Br-2-OH)}-[X1]TKPK(Palmitoyl)GTKPKGTKPKGTKPKG-NH2) | Active |
| C/C(=N\OCC(=O)NCCCC[C@H](NC(=O)[C@@H]1CCCN1C(=O)[C@H](CCCCN)NC(=O)[C@@H](NC(=O)CO/N=C(\C)c1ccc(NC(=O)c2cc(Br)ccc2O)cc1)[C@@H](C)O)C(=O)NCC(=O)N[C@H](C(=O)N[C@@H](CCCCN)C(=O)N1CCC[C@H]1C(=O)N[C@@H](CCCCN)C(=O)NCC(=O)N[C@H](C(=O)N[C@@H](CCCCN)C(=O)N1CCC[C@H]1C(=O)N[C@@H](CCCCN)C(=O)NCC(=O)N[C@H](C(=O)N[C@@H](CCCCN)C(=O)N1CCC[C@H]1C(=O)N[C@@H](CCCCN)C(=O)NCC(N)=O)[C@@H](C)O)[C@@H](C)O)[C@@H](C)O)c1ccc(NC(=O)c2cc(Br)ccc2O)cc1 ({Benzoyl(5-Br-2-OH)}-[X1]TKPK(X2)GTKPKGTKPKGTKPKG-NH2) | Active |
| C/C(=N\OCC(=O)N[C@H](C(=O)N[C@@H](CCCCN)C(=O)N1CCC[C@H]1C(=O)N[C@@H](CCCCN)C(=O)NCC(=O)N[C@H](C(=O)N[C@@H](CCCCN)C(=O)N1CCC[C@H]1C(=O)N[C@@H](CCCCN)C(=O)NCC(N)=O)[C@@H](C)O)[C@@H](C)O)c1ccc(NC(=O)c2cc(Br)ccc2O)cc1 ({Benzoyl(5-Br-2-OH)}-[X1]TKPKGTKPKG-NH2) | Active |
| CCCCCCCCCCCCCCCC(=O)NCCCC[C@H](NC(=O)[C@@H]1CCCN1C(=O)[C@H](CCCCN)NC(=O)[C@@H](NC(=O)CNC(=O)[C@H](CCCCN)NC(=O)[C@@H]1CCCN1C(=O)[C@H](CCCCN)NC(=O)[C@@H](NC(=O)CNC(=O)[C@H](CCCCN)NC(=O)[C@@H]1CCCN1C(=O)[C@H](CCCCN)NC(=O)[C@@H](NC(=O)CO/N=C(\C)c1ccc(NC(=O)c2cc(Br)ccc2O)cc1)[C@@H](C)O)[C@@H](C)O)[C@@H](C)O)C(=O)NCC(=O)N[C@H](C(=O)N[C@@H](CCCCN)C(=O)N1CCC[C@H]1C(=O)N[C@@H](CCCCN)C(=O)NCC(N)=O)[C@@H](C)O ({Benzoyl(5-Br-2-OH)}-[X1]TKPKGTKPKGTKPK(Palmitoyl)GTKPKG-NH2) | Active |
| C/C(=N\OCC(=O)N[C@H](C(=O)N[C@@H](CCCCN)C(=O)N1CCC[C@H]1C(=O)N[C@@H](CCCCN)C(=O)NCC(=O)N[C@H](C(=O)N[C@@H](CCCCN)C(=O)N1CCC[C@H]1C(=O)N[C@@H](CCCCN)C(=O)NCC(=O)N[C@H](C(=O)N[C@@H](CCCCN)C(=O)N1CCC[C@H]1C(=O)N[C@@H](CCCCN)C(=O)NCC(=O)N[C@H](C(=O)N[C@@H](CCCCN)C(=O)N1CCC[C@H]1C(=O)N[C@@H](CCCCN)C(=O)NCC(N)=O)[C@@H](C)O)[C@@H](C)O)[C@@H](C)O)[C@@H](C)O)c1ccc(NC(=O)c2cc(Br)ccc2O)cc1 ({Benzoyl(5-Br-2-OH)}-[X1]TKPKGTKPKGTKPKGTKPKG-NH2) | Active |
